Source: BindingDB's records for doi:10.1021/jm0301484 (Organix, 2003)
Several values for one entry are separate records, joined by “and”; a condition that tells them apart may be missing. Equal entries are not always repeated.

Assays:
[1] = target: Sodium-dependent dopamine transporter; assay: In vitro affinity for dopamine transporter in Rhesus (Macaca mulatta) or Cynomolgus (Macaca fasicularis) monkey striata using [3H]WIN-35428 displacement.
How it was run: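 Caudate-putamen membranes homogenized in ice-cold 50 mM Tris-HCl pH 7.4 and washed by centrifugation. Competition with fixed [3H]WIN 35,428 (0.3 nM) at 4 mg original wet tissue/mL in 50 mM Tris-HCl with 100 mM NaCl. Incubated 2 h at 0-4 °C, filtered on GF/B presoaked in 0.1% BSA, scintillation counting. Triplicate, 2-3 brains; IC50.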

[2] = target: Sodium-dependent serotonin transporter; assay: In vitro affinity for serotonin transporter in Rhesus (Macaca mulatta) or Cynomolgus (Macaca fasicularis) monkey striata using [3H]citalopram displacement.
How it was run: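 Cynomolgus or rhesus caudate-putamen homogenised in ice-cold 50 mM Tris-HCl, pH 7.4, and washed by centrifugation. Membranes (4 mg original wet weight/mL) were incubated with 1 nM [3H]citalopram and a range of test drug concentrations in buffer with 100 mM NaCl, 2 h at 0–4 °C.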

Row | Structure (SMILES) | IC50 [1] | IC50 [2] [nM]
1 | CCC(=O)C1C(c2ccc(F)cc2)CC2CCC1N2CCCN1CC[S][Re]2(=[O])[S]CC[N]2C(=O)C1 [(1R,12S) -N-[ (2-( (3'-N-propyl-3''alpha-(4-fluorophenyl)tropane-2''beta-propionyl) (2-mercaptoethyl)amino) -2-aminoethanethiolato]rhenium(v)oxide] | 3 nM and 5.9 nM and 1.5 nM | 
2 | COC(=O)C1C(c2ccc(F)cc2)CC2CCC1N2CCCN1CC[S][Re]2(=[O])[S]CC[N]2C(=O)C1 (stereo not drawn) [Diastereiosomer of [N-[2-[(3'-N'-Propyl-3''beta-(4-fluorophenyl)tropane-2''beta-carboxylic acid methyl ester)(2-mercaptoethyl)amino]acetyl]-2-aminoethanethiolato]rhenium(V) oxide] | 3.8 nM and 2.9 nM | 
3 | CCC(=O)C1=C(c2ccc(Cl)c(Cl)c2)CC2CCC1N2CCCN1CC[S][Re]2(=[O])[S]CC[N]2C(=O)C1 (stereo not drawn) [N-[ (2-( (3'-N-propyl-(1''R) -3''-(3,4-dichlorophenyl)trop-2''-ene-2''--1-propanoyl) (2-mercaptoethyl)amino)acetyl) -2-aminoethanethiolato)rhenium(V) oxide] | 1200 nM | 2000
4 | COC(=O)C1=C(c2ccc(Cl)c(Cl)c2)CC2CCC1N2CCCN1CC[S][Re]2(=[O])[S]CC[N]2C(=O)C1 (stereo not drawn) [N-[ (2-( (3'-N-propyl-(1''R) -3''-(3,4-dichlorophenyl)trop-2''-ene-2''--carbomethoxy) (2-mercaptoethyl)amino)acetyl) -2-aminoethanethiolato)rhenium(V) oxide] | 60 nM | 1690
5 | CCC(=O)C1=C(c2ccc(F)cc2)CC2CCC1N2CCCN1CC[S][Re]2(=[O])[S]CC[N]2C(=O)C1 (stereo not drawn) [N-[ (2-( (3'-N-propyl-(1''R) -3''-(4-flurophenyl)trop-2''-ene-2''--1-propanoyl) (2-mercaptoethyl)amino)acetyl) -2-aminoethanethiolato)rhenium(V) oxide] | 660 nM | 2100
6 | CCC(=O)C1C(c2ccc(Cl)c(Cl)c2)CC2CCC1N2CCCN1CC[S][Re]2(=[O])[S]CC[N]2C(=O)C1 (stereo not drawn) [N-[ (2-( (3'-N-propyl-(1''R) -3''beta-(3,4-dichlorophenyl)tropane-2''-beta-1-propanoyl) (2-mercaptoethyl)amino)acetyl) -2-aminoethanethiolato)rhenium(V) oxide] | 5 nM and 5.3 nM | 337
7 | COC(=O)C1=C(c2ccc(F)cc2)CC2CCC1N2CCCN1CC[S][Re]2(=[O])[S]CC[N]2C(=O)C1 (stereo not drawn) [N-[ (2-( (3'-N-propyl-(1''R) -3''beta-(4-fluorophenyl)trop-2''-ene-2''--carbomethoxy) (2-mercaptoethyl)amino)acetyl) -2-aminoethanethiolato)rhenium(V) oxide] | 3500 nM | 4000
8 | COC(=O)C1=C(c2ccc3ccccc3c2)CC2CCC1N2CCCN1CC[S][Re]2(=[O])[S]CC[N]2C(=O)C1 (configuration not stated) [O-1185] | 63.4 nM | 964
9 | COC(=O)C1C(c2ccc3ccccc3c2)CC2CCC1N2CCCN1CC[S][Re]2(=[O])[S]CC[N]2C(=O)C1 (configuration not stated) [O-2130] | 4 nM and 3.64 nM | 120
10 | COC(=O)C1C(c2ccc(Cl)c(Cl)c2)CC2CCC1N2CCC[N+]12CC[S][Re]13(=[O])[S]CC[N]3C(=O)C2 (stereo not drawn) [[N-[2-[(3'-N'-Propyl-3''beta-(3,4-dichlorophenyl)tropane-2''beta-carboxylic acid methyl ester)(2-mercaptoethyl)amino]acetyl]-2-aminoethanethiolato]rhenium(V) oxide] |  | 639
